pKi: −log10 of the molar value. Values after ≈ are worked out from the molar mass of the structure shown. Active and inactive are the calls of the source. The calls are words filed in the database; no cut-off is given here.
Tests used:
Cannabinoid receptor 1 [1] = molecular target: T1, Cannabinoid receptor 1 (Homo sapiens, UniProt P21554); test: Binding affinity to human CB1 receptor
Cannabinoid receptor 1 [2] = molecular target: T1, Cannabinoid receptor 1; test: Binding affinity to human CB1 receptor at 13 uM
[3] = Average Tmax in Sprague-Dawley rat at 10 mg/kg, po; type: ADME, organism-based; parameters: dose 10 mg/kg, route oral; settings: in vivo
In short: (§1)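 Oral PK in male Sprague-Dawley rats dosed at 10 mg/kg. Plasma sampled over 0–4 h for AUC(0–4h) and Tmax. Brain and plasma concentrations were taken at 4 h to give the brain/plasma ratio. Values are averages of n = 2 rats.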

[4] = AUC(0 to 4 hrs) in Sprague-Dawley rat at 10 mg/kg, po; type: ADME, organism-based; parameters: time < 4 hr, dose 10 mg/kg, route oral; settings: plasma; in short: as §1
[5] = Drug level in Sprague-Dawley rat brain at 10 mg/kg, po after 4 hrs; type: ADME, organism-based; parameters: dose 10 mg/kg, route oral; settings: read-out: Drug uptake; in short: as §1
[6] = Ratio of drug level in brain to plasma in Sprague-Dawley rat at 10 mg/kg, po after 4 hrs; type: ADME, organism-based; parameters: dose 10 mg/kg, route oral; settings: read-out: BPR; in short: as §1
Cannabinoid receptor 1 [7] = molecular target: Cannabinoid receptor 1 (Rattus norvegicus, UniProt P20272); test: Binding affinity to rat CB1 receptor
[8] = Aqueous solubility at pH 6.5; type: physicochemical
Rattus norvegicus [9] = test: Reduction in feeding in food deprived Sprague-Dawley rat feeding model at 10 mg/kg, po after 2 hrs; type: functional; parameters: scale not given: the % may be the effect or the level left
In short: (§2)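 Rats were fasted and then dosed orally at 10 mg/kg. Food was reintroduced 30 min after dosing, and refeeding was quantified versus vehicle-treated animals at 2, 4 and 24 h post-dose. Locomotor activity was also monitored.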

Rattus norvegicus [10] = test: Reduction in feeding in food deprived Sprague-Dawley rat feeding model at 10 mg/kg, po after 4 hrs; type: functional; parameters: scale not given: the % may be the effect or the level left; in short: as §2
Rattus norvegicus [11] = test: Reduction in feeding in food deprived Sprague-Dawley rat feeding model at 10 mg/kg, po after 24 hrs; type: functional; parameters: scale not given: the % may be the effect or the level left; in short: as §2
Rattus norvegicus [12] = test: Change in food intake in Sprague-Dawley rat at 10 mg/kg, po; type: functional, organism-based; parameters: dose 10 mg/kg
In short: (§3)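 Ad libitum-fed rats trained to operate a lever to obtain food were dosed orally at 10 or 30 mg/kg. Cumulative food intake was measured at 4 h versus vehicle-treated controls, with significance testing (p < 0.05).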

Rattus norvegicus [13] = test: Change in food intake in Sprague-Dawley rat at 30 mg/kg, po after 4 hrs; type: functional; in short: as §3
[14] = Average Tmax in Sprague-Dawley rat at 30 mg/kg, po; type: ADME, organism-based; parameters: dose 30 mg/kg, route oral; settings: in vivo
In short: (§4)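 Male Sprague–Dawley rats dosed orally at 30 mg/kg as a suspension in 0.5% Methocel/1% Tween 80/water. Plasma and brain levels measured, with brain concentration and brain/plasma ratio taken at 4 h. AUC covers 0–4 h. Values are averages of n = 2 rats.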

[15] = AUC(0 to 4 hrs) in Sprague-Dawley rat at 30 mg/kg, po; type: ADME, organism-based; parameters: time < 4 hr, dose 30 mg/kg, route oral; settings: plasma; in short: as §4
[16] = Drug level in Sprague-Dawley rat brain at 30 mg/kg, po after 4 hrs; type: ADME, organism-based; parameters: dose 30 mg/kg, route oral; settings: read-out: Drug uptake; in short: as §4
[17] = Ratio of drug level in brain to plasma in Sprague-Dawley rat at 30 mg/kg, po after 4 hrs; type: ADME, organism-based; parameters: dose 30 mg/kg, route oral; settings: read-out: Drug uptake; in short: as §4

Chain of Cannabinoid receptor 1 (Rattus norvegicus, UniProt P20272) (P20272 whole entry): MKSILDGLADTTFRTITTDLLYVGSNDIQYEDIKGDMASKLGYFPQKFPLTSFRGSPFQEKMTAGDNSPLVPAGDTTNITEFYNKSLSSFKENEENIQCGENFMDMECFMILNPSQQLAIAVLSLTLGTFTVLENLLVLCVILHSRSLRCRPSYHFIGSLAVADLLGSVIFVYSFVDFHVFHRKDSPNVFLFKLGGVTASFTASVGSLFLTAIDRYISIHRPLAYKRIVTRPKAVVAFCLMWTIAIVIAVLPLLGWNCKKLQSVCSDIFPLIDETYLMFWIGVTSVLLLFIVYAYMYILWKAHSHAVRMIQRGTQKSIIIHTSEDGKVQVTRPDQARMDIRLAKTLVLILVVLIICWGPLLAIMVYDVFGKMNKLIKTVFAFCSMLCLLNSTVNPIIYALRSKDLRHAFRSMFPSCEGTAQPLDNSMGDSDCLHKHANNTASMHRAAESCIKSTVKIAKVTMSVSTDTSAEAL
T1 sequence (P21554 whole entry): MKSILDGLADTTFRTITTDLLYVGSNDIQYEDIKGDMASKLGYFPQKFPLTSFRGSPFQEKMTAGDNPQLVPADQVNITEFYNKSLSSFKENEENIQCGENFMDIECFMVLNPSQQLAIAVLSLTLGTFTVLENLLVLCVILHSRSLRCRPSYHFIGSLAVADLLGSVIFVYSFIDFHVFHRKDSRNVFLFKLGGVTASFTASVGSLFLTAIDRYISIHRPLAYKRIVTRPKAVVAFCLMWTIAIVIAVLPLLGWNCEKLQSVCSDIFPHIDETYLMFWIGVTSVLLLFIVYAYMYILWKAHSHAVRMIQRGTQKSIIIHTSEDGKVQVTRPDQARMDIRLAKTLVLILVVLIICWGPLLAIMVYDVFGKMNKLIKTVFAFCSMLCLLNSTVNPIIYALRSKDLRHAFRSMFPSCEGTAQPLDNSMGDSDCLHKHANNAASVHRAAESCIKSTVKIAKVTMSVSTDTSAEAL

Row | pKi (Cannabinoid receptor 1 [1]) | Compound | further results
1 | 6.62 | Cc1ccc(-c2ncc(C(=O)N[C@@H](C(N)=O)c3ccccc3)nc2-c2ccc(C)cc2)cc1 | 
2 | 5.41 | CNC(=O)c1cnc(-c2ccc(C)cc2)c(-c2ccc(C)cc2)n1 | 
3 | 6.20 | Cc1ccc(-c2ncc(C(=O)NCCOc3ccccc3)nc2-c2ccc(C)cc2)cc1 | 
4 | 7.28 | Cc1ccc(-c2ncc(C(=O)NN3CCCCC3)nc2-c2ccc(C)cc2)cc1 | 
5 | 6.29 | Cc1ccc(-c2ncc(C(=O)Nc3ccccc3)nc2-c2ccc(C)cc2)cc1 | 
6 | 6.98 | Cc1ccc(-c2ncc(C(=O)N[C@@H](CC(C)C)C(N)=O)nc2-c2ccc(C)cc2)cc1 | 
7 | 6.96 | Cc1ccc(-c2ncc(C(=O)N(C)Cc3ccccc3)nc2-c2ccc(C)cc2)cc1 | 
8 | 6.18 | Cc1ccc(-c2ncc(C(=O)NC(C)C)nc2-c2ccc(C)cc2)cc1 | 
9 | 5.07 | Cc1ccc(-c2ncc(C(=O)NCCO)nc2-c2ccc(C)cc2)cc1 | 
10 | 7.48 | Cc1ccc(-c2ncc(C(=O)NC3Cc4ccccc4C3O)nc2-c2ccc(C)cc2)cc1 (configuration not stated) | 
11 | 7.74 | Cc1ccc(-c2ncc(C(=O)NCCCc3ccccc3)nc2-c2ccc(C)cc2)cc1 | Tmax [14]: 2 h; AUC(0-t) at 4 h [15]: 0.256 µM·h; concentration at 4 h [16]: 34 nM; Kp at 4 h [17]: 0.4; pKi (Cannabinoid receptor 1 [7]): 7.10
12 | 6.75 | Cc1ccc(-c2ncc(C(=O)NCC3CC3)nc2-c2ccc(C)cc2)cc1 | 

Second part, the molecule before the results:

Row | Compound | pKi (Cannabinoid receptor 1 [1]) | further results
13 | Cc1ccc(-c2ncc(C(=O)N3CCNC(=O)C3)nc2-c2ccc(C)cc2)cc1 |  | inhibition (Cannabinoid receptor 1 [2]): 29%
14 | Cc1ccc(-c2ncc(C(=O)NC3CCNC3=O)nc2-c2ccc(C)cc2)cc1 (configuration not stated) |  | inhibition (Cannabinoid receptor 1 [2]): 46%
15 | CCCC(CO)NC(=O)c1cnc(-c2ccc(C)cc2)c(-c2ccc(C)cc2)n1 (configuration not stated) | 6.80 | 
16 | Cc1ccc(-c2ncc(C(=O)N[C@H](CO)C(C)C)nc2-c2ccc(C)cc2)cc1 | 6.63 | 
17 | CCNC(=O)c1cnc(-c2ccc(C)cc2)c(-c2ccc(C)cc2)n1 | 5.62 | 
18 | Cc1ccc(-c2ncc(C(=O)N[C@@H]3CCCC[C@@H]3CO)nc2-c2ccc(C)cc2)cc1 | 6.78 | 
19 | CC(C)C[C@@H](CO)NC(=O)c1cnc(-c2ccc(Cl)cc2)c(-c2ccc(Cl)cc2)n1 | 7.85 | Tmax [3]: 1 h; AUC(0-t) at 4 h [4]: 0.736 µM·h; concentration at 4 h [5]: 491 nM; Kp at 4 h [6]: 3.1; pKi (Cannabinoid receptor 1 [7]): 7.52
20 | Cc1ccc(-c2ncc(C(=O)NCCCN(C)c3ccccc3)nc2-c2ccc(C)cc2)cc1 | 7.60 | 
21 | Cc1ccc(-c2ncc(C(=O)NC(C)COc3c(C)cccc3C)nc2-c2ccc(C)cc2)cc1 (configuration not stated) | 7.41 | 
22 | CC(C)C[C@@H](COP(=O)(O)O)NC(=O)c1cnc(-c2ccc(Cl)cc2)c(-c2ccc(Cl)cc2)n1 |  | solubility [8]: 430 µg/mL (≈ 820 µM)
23 | Cc1ccc(-c2ncc(C(=O)N3CCC(O)CC3)nc2-c2ccc(C)cc2)cc1 |  | inhibition (Cannabinoid receptor 1 [2]): 38%
24 | Cc1ccc(-c2ncc(C(=O)N[C@@H]3CCCC[C@@H]3O)nc2-c2ccc(C)cc2)cc1 | 6.52 | 
25 | Cc1ccc(-c2ncc(C(=O)N[C@@H]3CCCC[C@H]3CO)nc2-c2ccc(C)cc2)cc1 | 7.30 | 
26 | Cc1ccc(-c2ncc(C(=O)N[C@@H](CO)CC(C)C)nc2-c2ccc(C)cc2)cc1 | 6.34 | 
27 | CCC(COCc1ccccc1)NC(=O)c1cnc(-c2ccc(C)cc2)c(-c2ccc(C)cc2)n1 (configuration not stated) | 6.69 | 
28 | Cc1ccc(-c2ncc(C(=O)N[C@@H](CO)C(C)C)nc2-c2ccc(C)cc2)cc1 | 6.50 | 
29 | Cc1ccc(-c2ncc(C(=O)N[C@H]3CC[C@H](O)CC3)nc2-c2ccc(C)cc2)cc1 |  | inhibition (Cannabinoid receptor 1 [2]): 54%
30 | Cc1ccc(-c2ncc(C(=O)N[C@H](CO)CC(C)C)nc2-c2ccc(C)cc2)cc1 | 7.35 | Activity (Rattus norvegicus [9]): 37%; Activity (Rattus norvegicus [10]): 32%; Activity (Rattus norvegicus [11]): 16%; Activity (Rattus norvegicus [12]): inactive; Activity (Rattus norvegicus [13]): 34%; Tmax [3]: 1 h; AUC(0-t) at 4 h [4]: 0.541 µM·h; concentration at 4 h [5]: 306 nM; Kp at 4 h [6]: 3; pKi (Cannabinoid receptor 1 [7]): 7.46
31 | Cc1ccc(-c2ncc(C(=O)NCC3CCCCC3)nc2-c2ccc(C)cc2)cc1 | 7.23 | 
32 | Cc1ccc(-c2ncc(C(=O)NC(C)CCc3ccccc3)nc2-c2ccc(C)cc2)cc1 (configuration not stated) | 8.30 | 

From ChEMBL document CHEMBL1139999, “Discovery of pyrazine carboxamide CB1 antagonists: the introduction of a hydroxyl group improves the pharmaceutical properties and in vivo efficacy of the series” (Bioorg Med Chem Lett, 2007)
